Columns and labels:
Plasma [1] = test: Half life in CD-1 mouse plasma assessed as N-(N-(((2R,3R,4R,5R)-5-(6-amino-9H-purin-9-yl)-4-fluoro-3-hydroxytetrahydrofuran-2-yl)methyl)sulfamoyl)-2-hydroxybenzamide by HPLC method; format: ADME, cell-free
Method in brief: (§1)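 Pooled female plasma (CD-1 mouse, Sprague-Dawley rat, human) preincubated 5 min at 37 °C, then spiked from a 10 mM DMSO stock; triplicate. Samples at 0–360 min quenched with equal volume 10% TCA, centrifuged, supernatant run on HPLC. Half-life or percentage remaining at 6 h derived.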

[2] = Permeability from basolateral to apical side in human Caco2 cells assessed as prodrug remaining in apical side for 2 hrs by HPLC method; format: ADME, cell-based; conditions: caco-2, 2 h
Method in brief: (§2)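 Bidirectional Caco-2 transwell run (21-day monolayers, TER >300 Ωcm2, apical pH 6.0 / basolateral pH 7.4 buffers, 100 µM donor). Intact prodrug left in the apical and basolateral compartments at 2 h quantified by reversed-phase HPLC, with hydrolysis to parent tracked.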

[3] = Permeability from apical to basolateral side in human Caco2 cells assessed as prodrug remaining in basolateral side for 2 hrs by HPLC method; format: ADME, cell-based; conditions: caco-2, 2 h; method in brief: as §2
[4] = Retention time of compound by RP-HPLC method; format: physicochemical
Method in brief: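 Reversed-phase C18 column (5 µm, 4.6 × 250 mm). Mobile phase 20 mM triethylammonium bicarbonate pH 7.5 / acetonitrile. Gradient 5–70% acetonitrile over 10 min, then 90% to 16 min, then 3 min re-equilibration at 5%.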

[5] = Apparent permeability from apical to basolateral side in human Caco2 cells at 100 uM incubated for 2 hrs by HPLC method; format: ADME, cell-based; conditions: Caco-2
Method in brief: (§3)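 Caco-2 cells (passage 50–70) grown 21 days on 0.4 µm transwell inserts; wells with TER >300 Ωcm2 used. Apical CAB pH 6.0, basolateral CAB pH 7.4, preincubated 60 min at 65 rpm. Test compound 100 µM in donor with lucifer yellow for tight-junction integrity. Acceptor levels of prodrug plus hydrolyzed parent measured by HPLC over time with cumulative sampling. Papp = flux/(area × C0); efflux ratio = BL-AP/AP-BL.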

Plasma [6] = test: Stability in Sprague-Dawley rat plasma assessed as residual compound after 6 hrs by HPLC method; format: ADME, cell-free; method in brief: as §1
[7] = Efflux ratio of permeability from basolateral to apical side over apical to basolateral side in human Caco2 cells incubated for 2 hrs by HPLC method; format: ADME, cell-based; conditions: Caco-2; method in brief: as §3
[8] = Apparent permeability from basolateral to apical side in human Caco2 cells at 100 uM incubated for 2 hrs by HPLC method; format: ADME, cell-based; conditions: Caco-2; method in brief: as §3
[9] = Permeability from apical to basolateral side in human Caco2 cells assessed as prodrug remaining in apical side for 2 hrs by HPLC method; format: ADME, cell-based; conditions: caco-2, 2 h; method in brief: as §2
[10] = Permeability from basolateral to apical side in human Caco2 cells assessed as prodrug remaining in basolateral side for 2 hrs by HPLC method; format: ADME, cell-based; conditions: caco-2, 2 h; method in brief: as §2
[11] = Aqueous stability in pH 7.4 HEPES buffer assessed as prodrug remaining at 100 uM after 2 hrs by HPLC method; format: physicochemical; conditions: pH 7.4, 2 h
Method in brief: (§4)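 Compound 100 µM (2% DMSO final) incubated in triplicate at 37 °C in simulated gastric fluid pH 1.2 or 100 mM HEPES pH 7.4. Samples taken at 0 and 120 min, placed on ice and analysed by RP-HPLC for prodrug and released parent; percentage of prodrug remaining at 120 min calculated.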

Plasma [12] = test: Stability in human plasma assessed as residual compound after 6 hrs by HPLC method; format: ADME, cell-free; method in brief: as §1
[13] = Aqueous stability in pH 1.2 simulated gastric fluid assessed as prodrug remaining at 100 uM after 2 hrs by HPLC method; format: physicochemical; conditions: simulated gi fluid, pH 1.2, 2 h; method in brief: as §4
Plasma [14] = test: Stability in CD-1 mouse plasma assessed as residual compound after 6 hrs by HPLC method; format: ADME, cell-free; method in brief: as §1
Plasma [15] = test: Half life in Sprague-Dawley rat plasma assessed as N-(N-(((2R,3R,4R,5R)-5-(6-amino-9H-purin-9-yl)-4-fluoro-3-hydroxytetrahydrofuran-2-yl)methyl)sulfamoyl)-2-hydroxybenzamide by HPLC method; format: ADME, cell-free; method in brief: as §1
[16] = Aqueous stability in pH 7.4 HEPES buffer assessed as compound remaining after 2 hrs by HPLC method; format: physicochemical; conditions: pH 7.4, 2 h; method in brief: as §4
[17] = Drug level in pH 7.4 HEPES buffer treated with 100 uM 9-[3-O-(Acetyl)-2,5-dideoxy-2-fluoro-5-{N-(N-2-hydroxybenzoyl)sulfamoyl}amino-b-D-ribofuranosyl]adenine triethylammonium salt for 2 hrs by HPLC analysis; format: physicochemical; conditions: pH 7.4, 2 h; method in brief: as §4
[18] = Aqueous stability in pH 1.2 simulated gastric fluid assessed as compound remaining after 2 hrs by HPLC method; format: physicochemical; conditions: simulated gi fluid, pH 1.2, 2 h; method in brief: as §4

| SMILES | t1/2 (Plasma [1]) | permeability [2] | permeability [3] | Retention_time [4] | Papp A→B at 2 h, 100 µM [5] | Stability (Plasma [6]) | efflux ratio at 2 h [7] | Papp B→A at 2 h, 100 µM [8] | permeability [9] | permeability [10] | Stability [11] | Stability (Plasma [12]) | Stability [13] | Stability (Plasma [14]) | t1/2 (Plasma [15]) | Stability [16] | Drug metabolism [17] | Stability [18] |
| --- | --- | --- | --- | --- | --- | --- | --- | --- | --- | --- | --- | --- | --- | --- | --- | --- | --- | --- |
| CCCC(=O)O[C@H]1[C@@H](F)[C@H](n2cnc3c(N)ncnc32)O[C@@H]1CNS(=O)(=O)NC(=O)c1ccccc1O.CCN(CC)CC | 2.2 h | 15% | 63% | 10.4 min | 0.5 ×10⁻⁶ cm/s | 61% | 7 | 3.5 ×10⁻⁶ cm/s | 74% | 93% | 100% | 64% | 97% | – | – | – | – | – |
| CCC(=O)O[C@H]1[C@@H](F)[C@H](n2cnc3c(N)ncnc32)O[C@@H]1CNS(=O)(=O)NC(=O)c1ccccc1O.CCN(CC)CC | 3.3 h | – | – | 10 min | – | 58% | – | – | – | – | 100% | 70% | 97% | – | – | – | – | – |
| CCCCC(=O)O[C@H]1[C@@H](F)[C@H](n2cnc3c(N)ncnc32)O[C@@H]1CNS(=O)(=O)NC(=O)c1ccccc1O.CCN(CC)CC | 1.6 h | – | – | 11.9 min | – | 53% | – | – | – | – | 100% | 66% | 98% | – | – | – | – | – |
| CC(C)C(=O)O[C@H]1[C@@H](F)[C@H](n2cnc3c(N)ncnc32)O[C@@H]1CNS(=O)(=O)NC(=O)c1ccccc1O.CCN(CC)CC | 3.7 h | 53% | 73% | 10.7 min | 0.4 ×10⁻⁶ cm/s | 72% | 8.5 | 3.4 ×10⁻⁶ cm/s | 88% | 95% | 100% | – | 98% | – | – | – | – | – |
| CCCCCCCCCCCC(=O)O[C@H]1[C@@H](F)[C@H](n2cnc3c(N)ncnc32)O[C@@H]1CNS(=O)(=O)NC(=O)c1ccccc1O.CCN(CC)CC | 1.6 h | – | – | 9.9 min | – | 95% | – | – | – | – | 100% | 98% | 76% | – | – | – | – | – |
| CCC(CC)C(=O)O[C@H]1[C@@H](F)[C@H](n2cnc3c(N)ncnc32)O[C@@H]1CNS(=O)(=O)NC(=O)c1ccccc1O.CCN(CC)CC | – | 78% | 90% | – | 0.5 ×10⁻⁶ cm/s | 93% | 7.6 | 3.8 ×10⁻⁶ cm/s | 97% | 99% | 100% | 94% | 100% | 83% | – | – | – | – |
| CCCCCCCC(=O)O[C@H]1[C@@H](F)[C@H](n2cnc3c(N)ncnc32)O[C@@H]1CNS(=O)(=O)NC(=O)c1ccccc1O.CCN(CC)CC | 0.7 h | 1% | 3% | 13.7 min | 3.9 ×10⁻⁶ cm/s | 86% | 1.8 | 6.9 ×10⁻⁶ cm/s | 29% | 90% | 98% | – | 93% | – | – | – | – | – |
| CC(=O)O[C@H]1[C@@H](F)[C@H](n2cnc3c(N)ncnc32)O[C@@H]1CNS(=O)(=O)NC(=O)c1ccccc1O.CCN(CC)CC | 4.6 h | 88% | 81% | 9.5 min | 1.1 ×10⁻⁶ cm/s | – | 1.5 | 1.6 ×10⁻⁶ cm/s | 93% | 86% | 92% | 61% | 97% | – | 5.7 h | – | – | – |
| Nc1ncnc2c1ncn2[C@@H]1O[C@H](CNS(=O)(=O)NC(=O)c2ccccc2O)[C@@H](O)[C@H]1F | – | – | – | 8.9 min | – | – | – | – | – | – | – | – | – | – | – | 100% | metabolite_detected | 100% |
| Nc1ncnc2c1ncn2[C@@H]1O[C@H](COS(=O)(=O)NC(=O)c2ccccc2O)[C@@H](O)[C@H]1O | – | – | – | 7.8 min | – | – | – | – | – | – | – | – | – | – | – | – | – | – |

Reference: ChEMBL document CHEMBL3758075, “Synthesis and pharmacological evaluation of nucleoside prodrugs designed to target siderophore biosynthesis in Mycobacterium tuberculosis” (Bioorg Med Chem, 2016)
